Bioassay records: PubChem BioAssay, several laboratories
In the library only some 2.3% were active in any assay of this set; here they are far more common.
CHT block: human CHT choline transport inhibition | Q9GZV3 | B-score at 10 µM | CHT-expressing cells, membrane potential dye, choline response; active compounds read low | AID 488975 | 0.86% of 310,000 active;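 active = B-score over 3 SD under the library average, and starting fluorescence ratio not unusually high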;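 also: choline stimulus applied at its EC90 after an EC20 pre-addition; B-score computed on integrated fluorescence ratio after choline addition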
NR2E3 ag-1: agonists of human nuclear receptor NR2E3. Q9Y5X4. GST-NR2E3/biotin-RetCOR TR-FRET, 1536-well. inhibition of corepressor binding, % at 4.78 µM. 0.12% of 320,000 active. AID 2300;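 active = percent inhibition above the cutoff of mean plus 3 SD of all tested compounds, set per screening campaign, cut at about 20% in these data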
Target sequence (Q9Y5X4 whole entry, looked up): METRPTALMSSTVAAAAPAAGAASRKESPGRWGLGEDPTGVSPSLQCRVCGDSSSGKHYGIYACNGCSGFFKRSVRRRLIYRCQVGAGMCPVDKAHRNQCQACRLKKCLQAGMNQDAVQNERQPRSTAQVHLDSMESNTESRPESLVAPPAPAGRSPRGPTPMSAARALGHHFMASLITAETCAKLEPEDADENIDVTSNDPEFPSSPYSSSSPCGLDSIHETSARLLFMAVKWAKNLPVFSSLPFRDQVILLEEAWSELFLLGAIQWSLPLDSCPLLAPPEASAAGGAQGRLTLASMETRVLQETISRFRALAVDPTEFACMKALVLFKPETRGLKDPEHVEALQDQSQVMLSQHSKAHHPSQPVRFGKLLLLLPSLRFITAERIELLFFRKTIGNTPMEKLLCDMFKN
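Material: NR2E3–RetCOR corepressor complex | Quantity: 1.35 nM GST-tagged NR2E3 final | Schedule: 5 h at 4 °C | Replication: Singlicate compound wells | Reagent: RetCOR corepressor, biotinylated, 7 nM | Controls: Biotin wells as high control, 0.6% DMSO wells as low control | Signal: TR-FRET, Eu(K)-anti-GST donor, streptavidin-D2 acceptor, ex 340, em 617/671 nm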
CHT allo act: human CHT allosteric activation; CHT-expressing cells, membrane potential dye, choline EC20; active compounds read high; LV-AA mutant CHT in HEK293 cells; B-score at 10 µM; 0.49% of 310,000 active; AID 488977;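 active = initial fluorescence not abnormally high and integrated response B-score, plate-corrected, over 3 SD above library mean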
COUP-TFII inh: blocks human COUP-TFII nuclear receptor; P24468; HEK293T NGFI-A luciferase reporter, luminescence; inhibition, % at 8.6 µM; 0.7% of 370,000 active;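 active = inhibition above a per-plate cutoff, mean inhibition of test wells between control levels plus 3 SD, cut at about 38% in these data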;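 also: cells cotransfected with COUP-TFII expression vector driving the NGFI-A reporter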
NR2E3 ag-2: agonists of human NR2E3 nuclear receptor | Q9Y5X4 | AID 602229 | inhibition of corepressor binding, % at 3.98 µM | CHO-S Gal4-NCOR/VP16-NR2E3 two-hybrid, luciferase | 0.35% of 360,000 active;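 active = inhibition above the mean of all tested compounds plus 3 SD, cut at about 70% in these data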;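 also: higher means lower luciferase signal from less NR2E3 corepressor binding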
GalR3 antag: antagonists of human GalR3 | inhibition, % at 3 µM | O60755 | 0.44% of 360,000 active | HEK293 GalR3-CNG cAMP membrane potential fluorescence; galR3 body fused to GalR1 C-terminus;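 active = inhibition above the screen-wide average plus 3 SD, cut at about 13% in these data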;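 also: forskolin and galanin both at EC90 stimulate the cells; cAMP rise reported by CNG channel membrane potential dye signal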
Target sequence (O60755 1-299 limits assumed): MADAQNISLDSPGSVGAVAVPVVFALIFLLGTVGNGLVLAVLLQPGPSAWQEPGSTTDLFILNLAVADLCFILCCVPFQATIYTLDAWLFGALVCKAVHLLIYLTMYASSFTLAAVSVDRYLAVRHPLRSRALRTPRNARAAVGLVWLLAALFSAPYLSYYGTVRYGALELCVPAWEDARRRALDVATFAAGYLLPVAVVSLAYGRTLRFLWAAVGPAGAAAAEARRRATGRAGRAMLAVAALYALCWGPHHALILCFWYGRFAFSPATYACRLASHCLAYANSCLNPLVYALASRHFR
NR2E3 ag confirm: NR2E3 agonism confirmed in two-hybrid assay; shares compounds with NR2E3 ag-2; CHO-S mammalian two-hybrid NR2E3-NCOR, luciferase luminescence; inhibition, % at 3.98 µM; 51% of 2,300 active; AID 624378;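 active = average inhibition above a cutoff equal to the mean inhibition of all tested compounds plus one SD, cut at about 70% in these data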
VP16 counter: GAL4-VP16 reporter inhibition in NR2E3 agonist counterscreen; AID 624379; inhibition, % at 3.98 µM; shares compounds with NR2E3 ag-2; 29% of 2,300 active; CHO-S GAL4-VP16 luciferase reporter, luminescence;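 active = mean inhibition above a cutoff equal to the average over all tested compounds plus one standard deviation, cut at about 70% in these data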;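 also: luciferase from a UAS reporter driven by GAL4-VP16 transactivation; higher means less reporter light so more repression of VP16 activity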
GalR3 conf: confirmation of human galanin receptor 3 antagonists. shares compounds with GalR3 antag. HEK293 GalR3 CNG cAMP biosensor, membrane potential fluorescence; galR3 fused to GalR1 carboxy tail; challenged with forskolin and galanin at EC90. inhibition, % at 3 µM. 59% of 1,600 active. AID 652245;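 active = inhibition above the primary screen's cutoff, the mean inhibition of all screened compounds plus 3 SD, cut at about 13% in these data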
HEK-CNG parental: acts as nonspecific agonist in parental HEK-CNG cells | activation, % at 3 µM | HEK293-CNG parental cells, cAMP membrane potential fluorescence; normalised: DMSO wells 0%, forskolin wells 100% | shares compounds with GalR3 antag | 10% of 1,600 active; in the data active = activation above about 1.3%
VP16 Luc counter: VP16 inhibition counter-screen for COUP-TFII; shares compounds with COUP-TFII inh; HEK293 Gal4-VP16 luciferase reporter, luminescence; inhibition, % at 8.5 µM; 25% of 2,500 active; AID 687007; in the data active = inhibition above about 13%
COUP-TFII conf: confirmation of human COUP-TFII (NR2F2) inhibitors; shares compounds with COUP-TFII inh; AID 687008; inhibition, % at 8.5 µM; 45% of 2,500 active; HEK293 NGFI-A luciferase reporter, luminescence;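 active = mean inhibition over three repeats above a set limit taken from the earlier primary screen, cut at about 38% in these data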
A number is an active result; . = inactive; / = no result given.

SMILES	CHT block	NR2E3 ag-1	CHT allo act	COUP-TFII inh	NR2E3 ag-2	GalR3 antag	NR2E3 ag confirm	VP16 counter	GalR3 conf	HEK-CNG parental	others
CCCN(C(=O)c1cc(Cl)nc2ccccc12)c1c(N)n(Cc2ccccc2)c(=O)[nH]c1=O	/	.	/	.	.	.	/	/	/	/
CS(=O)(=O)c1cccc(C(=O)Nc2cccc(S(=O)(=O)N3CCCC3)c2)c1	/	/	/	.	.	.	/	/	/	/
COc1ccc(CN(CCN2CCOCC2)C(=O)c2cccc(F)c2F)cc1OC	/	/	/	.	/	/	/	/	/	/
CCCc1nc2c(=O)n(C)c(=O)nc-2n(C)n1	/	/	/	68	104	.	101	86	/	/	VP16 Luc counter=37;COUP-TFII conf=60
CCOC(=O)CCc1cccc2c1CCC2=O	.	.	.	.	.	/	/	/	.	.
Cc1ccc(OC[C@@H](O)CN2CCC(C(O)(c3ccccc3)c3ccccc3)CC2)cc1	/	/	/	.	/	/	/	/	/	/
Cc1c(/C(O)=C2/C(=O)C(=O)N(Cc3cccnc3)C2c2ccccn2)cnn1-c1ccccc1 (stereo not given)	.	.	.	95	83	.	.	.	/	/	VP16 Luc counter=.;COUP-TFII conf=.
Cc1cccc(-n2ncc3c2CCCC3NC(=O)Cc2c(C)noc2C)c1C (stereo not given)	.	.	.	42	.	.	.	.	/	/	VP16 Luc counter=.;COUP-TFII conf=.
COc1ccc(-c2cc(NC(C)=O)c3ncc(-c4ccc(OC)c(OC)c4)n3c2)cc1OC	/	/	/	.	.	.	/	/	/	/
CCCCCc1ccc(NC(=O)OCCCN2CCC3(CCC(c4ccccc4)CC3)C2=O)cc1 (stereo not given)	/	/	/	.	/	/	/	/	/	/
COc1ccc(CCNc2ncnc3c2oc2ccccc23)cc1OC	.	.	.	76	90	.	97	86	/	/	VP16 Luc counter=.;COUP-TFII conf=73
Cc1ccc(Sc2cc(C)nc(-c3ccccn3)n2)cc1	.	.	.	.	86	.	.	.	/	/
COc1cccc(CNC(=O)C2C3C=CC4(CN(Cc5ccccc5)C(=O)C24)O3)c1OC (stereo not given)	/	/	/	.	/	/	/	/	/	/
COCCn1c(C)cc(C(=O)COC(=O)c2ccccc2Br)c1C	.	.	.	87	79	.	.	.	/	/	VP16 Luc counter=72;COUP-TFII conf=95
CC1(c2nnnn2Cc2ccccc2)CCCCC(=O)N1Cc1cccs1 (stereo not given)	/	/	/	.	/	/	/	/	/	/
COc1ccccc1OCC(=O)N1CCC2(CC1)CC(=O)c1ccccc1O2	.	.	.	.	.	.	/	/	/	/
O=S(=O)(c1ccc2c(c1)OCCO2)N1CCC(n2nnc3cc(C(F)(F)F)ccc32)CC1	.	.	.	.	.	.	.	.	/	/
CCOC(=O)N1CCN(C(=O)C[C@H]2C[C@@]3(C(=O)OC)C(=C[C@H](COCc4ccccc4)O[C@@H]3C)N(Cc3ccc(Cl)cc3Cl)C2=O)CC1	/	/	/	.	/	/	/	/	/	/
CC(=O)N1[C@@H](CO)[C@@H](c2ccc(-c3cccc(F)c3)cc2)[C@@H]1CNCC1CCC1	/	/	/	.	/	/	/	/	/	/
CSc1ccc(C(=O)C2CCCN(C(=O)CCc3c(C)nn(C)c3C)C2)cc1 (stereo not given)	.	.	.	58	.	86	.	.	95	.	VP16 Luc counter=.;COUP-TFII conf=.
Cc1cccc(-n2ncc3c2CCCC3NC(=O)c2ccncc2)c1C (stereo not given)	/	/	/	64	83	90	85	77	111	.	VP16 Luc counter=.;COUP-TFII conf=49
Cc1ccc([C@@H]2CC=C(C(=O)O)[C@H](c3ccc(Br)cc3)N2S(=O)(=O)c2ccc(C)cc2)cc1	/	/	/	.	.	.	.	.	/	/
O=[N+]([O-])c1cccnc1S(=O)(=O)c1ccccc1	.	.	.	.	.	.	/	/	/	/
COc1cc(CCc2ccccc2)c(C(=O)O)c(O)c1C/C=C(/C)CCC=C(C)C	/	/	/	.	.	.	98.4	71.3	/	/
Cn1c2ccccc2c2cnn(CC(=O)O)c(=O)c21	.	.	.	.	.	/	/	/	.	.
SMILES	CHT block	NR2E3 ag-1	CHT allo act	COUP-TFII inh	NR2E3 ag-2	GalR3 antag	NR2E3 ag confirm	VP16 counter	GalR3 conf	HEK-CNG parental	others
Cc1sc2ncnc(NCCc3ccc(S(N)(=O)=O)cc3)c2c1C	.	.	.	66	89	59	94	77	109	.	VP16 Luc counter=.;COUP-TFII conf=61
CC(=NNC(=S)N1CCCCC1)c1ccccn1	/	/	/	.	85	.	.	.	/	/
COC1C=CC=C(C)C(=O)NC2=CC(=O)C(N)=C(CC(C)CC(OC)C(O)C(C)C=C(C)C1OC(N)=O)C2=O (stereo not given)	/	/	/	55	91	.	97	.	/	/	VP16 Luc counter=61;COUP-TFII conf=75
CC(=O)Nc1ccc(S(=O)(=O)N2CCN=C2SCc2ccc([N+](=O)[O-])cc2)cc1	.	.	.	48	.	.	79	.	/	/	VP16 Luc counter=.;COUP-TFII conf=.
Cc1ccnc(SCC(=O)Nc2sc3c(c2C#N)CCCC3)n1	.	.	.	.	85	43	92	85	95	.
Cc1cc(NC(=O)c2ccc(NS(=O)(=O)c3ccccc3)cc2)no1	/	/	/	.	/	/	/	/	/	/
CCCCCC[n+]1ccccc1/C=C/c1ccc(N(C)C)cc1	/	/	/	92	88	16	98	80	16	41	VP16 Luc counter=25;COUP-TFII conf=89
Cc1nc2ccccc2c2c1CC(C(C)(Cl)Br)O2 (stereo not given)	.	.	.	54	.	.	78	.	/	/	VP16 Luc counter=.;COUP-TFII conf=56
O=C(CN1CCCN(Cc2ccc(F)cc2Cl)C1=O)NC1CCCCCCC1	.	.	.	.	.	.	/	/	/	/
Cc1ccnc(NS(=O)(=O)c2ccc(NC(=O)c3cccc(Cl)c3)cc2)n1	/	/	/	.	.	.	/	/	/	/
Cc1ccc2cc3cc(C(=O)NCc4ccco4)oc3nc2c1	.	.	.	.	.	.	.	.	/	/
Cc1csc2ncnc(N3CCN(C(=S)Nc4ccc(C(F)(F)F)cc4)CC3)c12	.	.	.	.	.	67	95	83	93	1.8
Cc1nn(C)c(C)c1CN(Cc1nc(CCC(C)C)no1)C(C)C	.	.	.	66	86	92	99	87	/	/	VP16 Luc counter=.;COUP-TFII conf=62
